Compound activity as filed in PubChem.
In the library only some 3.1% were active in any assay of this set; here they are far more common.
RBBP9 inh: blocks human serine hydrolase RBBP9 | recombinant RBBP9, FP-Rh probe fluorescence polarization | inhibition, % at 7.94 µM | 220,000 compounds, 0.2% hits;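 active = inhibition above the campaign mean of all tested compounds plus 3 SD, cut at about 14% in these data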;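 also: plate controls were DMSO wells with RBBP9 for no effect and wells lacking RBBP9 protein for full effect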
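system = RBBP9 protein | input = RBBP9 at 2.5 µM in dispensed solution, before mixing | measured by = fluorescence polarization (mP), excitation 525 nm, emission 598 nm | incubation = enzyme-compound preincubation 30 min, then probe labeling 45 min, 25 °C | buffer or medium = Tris-NaCl-Pluronic buffer, pH 8.0 | compound = single dose 7.94 µM | also added = FP-Rh probe, 375 nM dispensing solution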
MBD2 DNA inh: MBD2-methylated oligo binding inhibition; Q9UBB5; TR-FRET, MBD2 binding to methylated oligonucleotide; inhibition, % at 4.4 µM; 370,000 compounds, 0.31% hits; in the data active = inhibition above about 13%
UHRF1 MBD2 ctr: blocks human UHRF1 binding to methylated DNA; Q96T88; UHRF1 binding to methylated oligo, TR-FRET; inhibition, % at 4.4 µM; 370,000 compounds, 0.75% hits; in the data active = inhibition above about 21%;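 also: UHRF1 SRA domain binding a hemimethylated CpG hairpin DNA probe; 0% = median of test compound wells and 100% = reference inhibitor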
LEDGF integ inh: blocks HIV-1 LEDGF/p75-dependent DNA integration; 370,000 compounds, 0.64% hits; AID 743269; inhibition, % at 3.7 µM; TR-FRET IN-LEDGF/p75 DNA integration, Eu/Cy5;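 active = inhibition above the screen-wide mean plus 3 SD, cut at about 13% in these data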;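 also: signal is the Cy5 over europium emission ratio at 671 and 618 nm; 0% = plate median of compound wells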
PRMT1 FP inh: blocks human protein arginine methyltransferase 1 | Q99873 | recombinant PRMT1, activity-based probe fluorescence polarization | inhibition, % at 2.79 µM | 370,000 compounds, 1.3% hits | AID 652257;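 active = inhibition above about 21% made by adding two undisclosed values, limit read from the data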
ABHD5 PLIN5 PPI: inhibitors of human ABHD5-perilipin-5 interaction | Q00G26+Q8WTS1 | Split G. princeps luciferase complementation, luminescence, 4 h | inhibition, % at 4 µM | 360,000 compounds, 0.78% hits;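 active = inhibition above the mean inhibition across every tested compound plus 3 SD, cut at about 22% in these data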;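 also: 0% = DMSO only wells and the 100% control is not disclosed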
Target sequence (Q00G26 whole entry, looked up): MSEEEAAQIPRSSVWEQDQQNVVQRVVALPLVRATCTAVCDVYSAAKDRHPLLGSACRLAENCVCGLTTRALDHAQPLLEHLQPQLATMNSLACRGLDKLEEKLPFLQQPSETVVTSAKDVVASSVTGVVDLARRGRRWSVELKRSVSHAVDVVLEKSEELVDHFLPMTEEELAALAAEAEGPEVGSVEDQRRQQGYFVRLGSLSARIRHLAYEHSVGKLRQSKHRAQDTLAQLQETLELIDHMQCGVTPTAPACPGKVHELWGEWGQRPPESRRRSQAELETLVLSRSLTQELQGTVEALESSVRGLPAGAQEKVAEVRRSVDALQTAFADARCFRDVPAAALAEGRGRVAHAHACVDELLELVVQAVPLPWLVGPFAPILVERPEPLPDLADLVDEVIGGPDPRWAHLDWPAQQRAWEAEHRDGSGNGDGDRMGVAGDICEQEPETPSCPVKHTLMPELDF
Target sequence (Q8WTS1 whole entry, looked up): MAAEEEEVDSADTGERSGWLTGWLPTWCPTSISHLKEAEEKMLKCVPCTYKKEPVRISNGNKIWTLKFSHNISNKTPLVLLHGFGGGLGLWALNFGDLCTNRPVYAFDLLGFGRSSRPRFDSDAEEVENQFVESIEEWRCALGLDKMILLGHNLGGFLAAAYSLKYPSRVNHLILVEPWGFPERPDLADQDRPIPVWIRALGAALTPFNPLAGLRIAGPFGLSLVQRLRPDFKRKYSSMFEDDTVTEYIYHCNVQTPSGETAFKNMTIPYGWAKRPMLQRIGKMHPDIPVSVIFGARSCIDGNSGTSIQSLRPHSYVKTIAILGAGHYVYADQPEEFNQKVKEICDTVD
PRMT1 confirm: PRMT1 (human) inhibition, FP confirmation; shares compounds with PRMT1 FP inh; recombinant His-PRMT1, activity-based probe fluorescence polarization; 3,300 compounds, 42% hits; inhibition, % at 2.79 µM; AID 687036;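 active = mean inhibition across replicates above the hit cutoff derived for the earlier primary screen, cut at about 22% in these data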
The depositor's hits bear a star; · = not tested or not shown.

SMILES | RBBP9 inh | MBD2 DNA inh | UHRF1 MBD2 ctr | LEDGF integ inh | PRMT1 FP inh | ABHD5 PLIN5 PPI | PRMT1 confirm
Cc1c(Cl)cnn1CC(=O)NC1C(=O)N2C(C(=O)O)=C(CSc3nnnn3C)CSC12 (stereo not drawn) | -8.2 | 4.4 | 15.5 | 5.7 | 62.5* | 9.3 | 34.6*
COc1ccc(C2CC(=O)N3CN(c4ccc(C)c(Cl)c4)CSC3=C2C#N)cc1 (stereo not drawn) | -3.6 | 3.3 | -0.6 | 4.8 | 44.0* | -23.1 | 59.1*
Nc1ncnc2c1ncn2[C@@H]1O[C@H](C(=O)N[C@@H](CCc2ccccc2)C(=O)N2CCN(C(=O)N3CCOCC3)CC2)[C@@H](O)[C@H]1O | · | -1.8 | -1.3 | 4.7 | -1.9 | · | ·
COc1cc(N)c(Cl)cc1C(=O)OCC(=O)NCC1CCCCC1 | · | 2.5 | -1.0 | 0.4 | 33.9* | 2.8 | -7.6
COc1ccc(N2C(=O)c3n[nH]c(C(C)C)c3C2c2ccc(C)cc2)cc1 (stereo not drawn) | · | 1.0 | 0.7 | -2.4 | -2.3 | · | ·
CCN(CC)CCNc1ncnc2c1[nH]c1ccc(OC)cc12 | -0.4 | · | · | · | · | · | ·
O=C(CCSC1=NCCCN1)c1ccc(F)cc1 | · | 7.2 | 4.5 | -5.7 | 30.9* | -14.9 | 47.4*
COc1ccccc1C1C2=C(N=C3SCC(=O)N31)c1ccccc1CC2 (stereo not drawn) | 4.4 | -2.8 | -2.0 | -0.4 | 36.9* | -15.9 | 1.2
CC1(C)Cc2c(C#N)c(N)sc(=S)c2CS1 | -3.1 | -0.9 | -9.0 | 2.5 | 30.7* | -17.3 | 41.3*
CCCCCCCCNS(=O)(=O)/C=C/c1ccccc1CNC(=O)OC(C)(C)C | · | 2.6 | -3.7 | -4.5 | 1.4 | · | ·
C/C(=C\c1ccccc1)C(=O)NCCN1CCOCC1 | -8.3 | -6.0 | -4.0 | 1.4 | -3.6 | -5.7 | ·
COc1ccc(-c2cc(-c3nnc(SCC(=O)Nc4ccccc4-c4ccccc4)n3N)[nH]n2)cc1 | · | -0.8 | -0.1 | -1.1 | -4.0 | · | ·
CCCCN=C1NN=C(c2ccc3c(c2)OCCO3)CS1 | 0.0 | -2.9 | -4.3 | -2.1 | 6.2 | -14.2 | ·
CCCCNC(=O)C[C@H]1C[C@@]2(C(=O)OC)C(=C[C@H](C3CCCC3)O[C@@H]2C)N(Cc2cccc3ccccc23)C1=O | · | -7.1 | -1.1 | 0.4 | 0.5 | · | ·
O=C(NCc1ccncc1)C1Cc2c(-c3ccc4c(c3)OCO4)ccnc2O1 (stereo not drawn) | · | 2.7 | 2.9 | 1.5 | 39.9* | -0.2 | 11.5
Cn1nc(C(=O)NC2CCCCC2)c2c1-c1ccccc1SC2 | · | -1.4 | -1.0 | 0.5 | -0.5 | 2.2 | ·
O=C(NCc1cccc(C(F)(F)F)c1)O[C@H]1CC[C@@]23CCCN2C(=O)CCC[C@H]3C1 | · | -0.9 | -3.2 | -2.0 | -2.4 | · | ·
C[C@H](CO)N1C[C@H](C)[C@H](CN(C)Cc2ccncc2)Oc2ncc(C#CC3CC3)cc2C1=O | · | 3.2 | 6.5 | -1.9 | 0.1 | 0.3 | ·
O=C(Cc1ccccc1)Nc1nc2ccccc2s1 | -6.2 | -8.7 | -1.9 | 0.8 | -1.1 | -2.5 | ·
CN1CCN(C(=S)C(=O)Nc2ccc(Br)cc2)CC1 | -4.0 | -0.8 | -0.6 | -5.6 | 72.3* | 18.9 | 71.9*
CC(=O)Nc1ccc(S(=O)(=O)NCC(=O)NNC(=O)COc2ccccc2Cl)cc1 | · | 0.2 | 1.1 | -1.3 | 25.2* | -4.9 | 22.1*
CCN(CC)C(=O)CC[C@H]1CC[C@]2(CCCN(Cc3ccc(Br)cc3)C2)O1 | · | 0.1 | 3.4 | 3.3 | 3.1 | · | ·
O=C(CSc1nc2ccccc2nc1N1CCCCC1)N1CCN(S(=O)(=O)c2cc(Cl)ccc2Cl)CC1 | · | -1.8 | -1.5 | 1.0 | 1.2 | · | ·
O=C(Nc1ccc(N2C(=O)[C@@H]3[C@H](C2=O)[C@@H]2C=C[C@H]3C2)c(Cl)c1)c1ccccn1 | · | -7.3 | 0.6 | 0.8 | -2.1 | · | ·
Cc1ccc(CNC(=O)CSc2nccn(-c3ccc(C)c(F)c3)c2=O)cc1 | · | 3.3 | 0.3 | -2.0 | 36.9* | -24.0 | 18.8
O=C1NCCCC2c3c(cc(Br)c(O)c3Br)OC12N1CCOCC1 (stereo not drawn) | 6.2 | -2.3 | -2.9 | -5.2 | 27.1* | 5.9 | 2.6
